Source: ChEMBL document CHEMBL4765265, “4-Substituted picolinohydrazonamides as a new class of potential antitubercular agents” (Eur J Med Chem, 2020)
Values after ≈ are worked out from the molar mass of the structure shown.

What was measured:
[1] = tested on: Mycobacterium tuberculosis; test: Antimycobacterial activity against Mycobacterium tuberculosis H37Rv; format: functional
Outline: (§1)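 Classical test-tube successive twofold dilution in Youmans' modification of Proskauer and Beck liquid medium with 10% bovine serum. Inoculum from 14-day-old cultures. Compounds dissolved in ethylene glycol (stock 10 mg/mL), tested at […]. Incubation at 37 °C. MIC is the lowest concentration inhibiting growth relative to a compound-free tube. Isoniazid, pyrazinamide and rifampicin served as references.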

[2] = tested on: Mycobacterium tuberculosis; test: Antimycobacterial activity against patient derived Mycobacterium tuberculosis Spec. 210; format: functional; outline: as §1
Staphylococcus aureus [3] = test: Antibacterial activity against Staphylococcus aureus ATCC 25923 assessed as reduction in bacterial growth incubated for 24 hrs by broth microdilution assay; format: functional
Outline: (§2)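 Twofold serial broth microdilution in Mueller-Hinton broth, supplemented with 5% lysed sheep blood for fastidious species. […]. Inoculum was set to 0.5 McFarland in 0.85% NaCl, giving a final 1.5 × 10⁶ CFU/mL. Plates were incubated 24 h at 35 °C. MIC was read visually as the lowest concentration with complete growth inhibition. Controls: 10% DMSO (final), growth and sterility. Triplicate.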

Staphylococcus aureus [4] = test: Antibacterial activity against Staphylococcus aureus ATCC 6538 assessed as reduction in bacterial growth incubated for 24 hrs by broth microdilution assay; format: functional; outline: as §2
Staphylococcus aureus [5] = test: Antibacterial activity against Staphylococcus aureus ATCC 43300 assessed as reduction in bacterial growth incubated for 24 hrs by broth microdilution assay; format: functional; outline: as §2
[6] = tested on: Staphylococcus epidermidis; test: Antibacterial activity against Staphylococcus epidermidis ATCC 12228 assessed as reduction in bacterial growth incubated for 24 hrs by broth microdilution assay; format: functional; outline: as §2
Micrococcus luteus = test: Antibacterial activity against Micrococcus luteus ATCC 10240 assessed as reduction in bacterial growth incubated for 24 hrs by broth microdilution assay; format: functional; outline: as §2
Bacillus subtilis = test: Antibacterial activity against Bacillus subtilis ATCC 6633 assessed as reduction in bacterial growth incubated for 24 hrs by broth microdilution assay; format: functional; outline: as §2
Bacillus cereus = test: Antibacterial activity against Bacillus cereus ATCC 10876 assessed as reduction in bacterial growth incubated for 24 hrs by broth microdilution assay; format: functional; outline: as §2
Streptococcus pyogenes = test: Antibacterial activity against Streptococcus pyogenes ATCC 19615 assessed as reduction in bacterial growth incubated for 24 hrs by broth microdilution assay; format: functional; outline: as §2
Streptococcus pneumoniae = test: Antibacterial activity against Streptococcus pneumoniae ATCC 49619 assessed as reduction in bacterial growth incubated for 24 hrs by broth microdilution assay; format: functional; outline: as §2
Streptococcus mutans = test: Antibacterial activity against Streptococcus mutans ATCC 25175 assessed as reduction in bacterial growth incubated for 24 hrs by broth microdilution assay; format: functional; outline: as §2
Candida parapsilosis = test: Antifungal activity against Candida parapsilosis ATCC 22019 assessed as reduction in fungal growth incubated for 48 hrs by broth microdilution assay; format: functional; conditions: Lodderomyces parapsilosis
Outline: (§3)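 Yeasts were tested by twofold broth microdilution in Mueller-Hinton broth with 2% glucose at final concentrations of 0.98–1000 µg/mL. Inoculum was prepared from 0.5 McFarland suspensions in 0.85% NaCl, giving a final 5 × 10⁴ CFU/mL. Incubation was 48 h at 30 °C. MIC was the lowest concentration visually showing complete growth inhibition. Controls: 10% DMSO (final), growth and sterility. Triplicate.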

Escherichia coli = test: Antibacterial activity against Escherichia coli ATCC 25922 assessed as reduction in bacterial growth incubated for 24 hrs by broth microdilution assay; format: functional; outline: as §2
Proteus mirabilis = test: Antibacterial activity against Proteus mirabilis ATCC […] assessed as reduction in bacterial growth incubated for 24 hrs by broth microdilution assay; format: functional; outline: as §2
Klebsiella pneumoniae = test: Antibacterial activity against Klebsiella pneumoniae ATCC 13883 assessed as reduction in bacterial growth incubated for 24 hrs by broth microdilution assay; format: functional; outline: as §2
Pseudomonas aeruginosa = test: Antibacterial activity against Pseudomonas aeruginosa ATCC 9027 assessed as reduction in bacterial growth incubated for 24 hrs by broth microdilution assay; format: functional; outline: as §2
Candida albicans [7] = test: Antifungal activity against Candida albicans ATCC […] assessed as reduction in fungal growth incubated for 48 hrs by broth microdilution assay; format: functional; outline: as §3
Candida albicans [8] = test: Antifungal activity against Candida albicans ATCC 2091 assessed as reduction in fungal growth incubated for 48 hrs by broth microdilution assay; format: functional; outline: as §3
B16-F10 = test: Cytotoxicity against mouse B16-F10 cells assessed as reduction in cell viability incubated for 72 hrs by MTT assay; format: cell-based; conditions: B16-F10, 72 h
NHDF = test: Cytotoxicity against human NHDF cells assessed as reduction in cell viability incubated for 72 hrs by MTT assay; format: cell-based

Compound `N/C(=N\NC(=S)N1CCN(c2ccccc2)CC1)c1cc(Sc2ccccc2)ccn1` has an MIC [1] of 25 µg/mL (≈ 55.7 µM) and an MIC [2] of 25 µg/mL (≈ 55.7 µM).
`N/C(=N\NC(=S)N1CCCCC1)c1cc(N2CCN(c3ccccc3)CC2)ccn1` was tested, and the MIC [1] was 25 µg/mL (≈ 59 µM) and the MIC [2] was 25 µg/mL (≈ 59 µM).
In the case of `N/C(=N\NC(=S)N1CCCCC1)c1cc(Sc2ccccc2)ccn1`, the MIC [1] is reported as 12.5 µg/mL (≈ 33.6 µM) and the MIC [2] is reported as 12.5 µg/mL (≈ 33.6 µM).
In the case of `N/C(=N\NC(=S)N1CCCCC1)c1cc(Oc2ccccc2)ccn1`, the MIC [1] is reported as 12.5 µg/mL (≈ 35.2 µM) and the MIC [2] is reported as 12.5 µg/mL (≈ 35.2 µM).
Work on `N/C(=N\NC(=S)N1CCCC1)c1cc(N2CCN(c3ccccc3)CC2)ccn1` yielded an MIC [1] of 12.5 µg/mL (≈ 30.5 µM) and an MIC [2] of 12.5 µg/mL (≈ 30.5 µM).
Work on `CN[C@H](CC(C)C)C(=O)N[C@H]1C(=O)N[C@@H](CC(N)=O)C(=O)N[C@H]2C(=O)N[C@H]3C(=O)N[C@H](C(=O)N[C@H](C(=O)O)c4cc(O)cc(O)c4-c4cc3ccc4O)[C@H](O)c3ccc(c(Cl)c3)Oc3cc2cc(c3O[C@@H]2O[C@H](CO)[C@@H](O)[C@H](O)[C@H]2O[C@H]2C[C@](C)(N)[C@H](O)[C@H](C)O2)Oc2ccc(cc2Cl)[C@H]1O` [VANCOMYCIN] yielded an MIC (Staphylococcus aureus [3]) of 0.98 µg/mL (≈ 0.676 µM), an MIC (Staphylococcus aureus [4]) of 0.49 µg/mL (≈ 0.338 µM) and an MIC (Staphylococcus aureus [5]) of 0.49 µg/mL (≈ 0.338 µM). For the same compound, the MIC [6] was 0.98 µg/mL (≈ 0.676 µM), the MIC (Micrococcus luteus) was 0.12 µg/mL (≈ 0.0828 µM) and the MIC (Bacillus subtilis) was 0.24 µg/mL (≈ 0.166 µM). The MIC (Bacillus cereus) was 0.98 µg/mL (≈ 0.676 µM), the MIC (Streptococcus pyogenes) was 0.24 µg/mL (≈ 0.166 µM) and the MIC (Streptococcus pneumoniae) was 0.24 µg/mL (≈ 0.166 µM). For the same compound, the MIC (Streptococcus mutans) was 0.98 µg/mL (≈ 0.676 µM).
With `N/C(=N\NC(=S)N1CCCC1)c1cc(N2CCCC2)ccn1` the MIC [1] was 6.25 µg/mL (≈ 19.6 µM) and the MIC [2] was 6.25 µg/mL (≈ 19.6 µM).
`N/C(=N\NC(=S)N1CCCCC1)c1cc(N2CCOCC2)ccn1` showed an MIC [1] of 6.25 µg/mL (≈ 17.9 µM) and an MIC [2] of 6.25 µg/mL (≈ 17.9 µM).
`N/C(=N\NC(=S)N1CCN(c2ccccc2)CC1)c1cc(N2CCOCC2)ccn1` gave an MIC [1] of 6.25 µg/mL (≈ 14.7 µM) and an MIC [2] of 6.25 µg/mL (≈ 14.7 µM).
Compound `N/C(=N\NC(=S)N1CCN(c2ccccc2)CC1)c1cc(Oc2ccccc2)ccn1` has an MIC [1] of 25 µg/mL (≈ 57.8 µM) and an MIC [2] of 25 µg/mL (≈ 57.8 µM).
In the case of `NC(=O)c1cnccn1` [PYRAZINAMIDE], the MIC [1] is reported as 25 µg/mL (≈ 203 µM) and the MIC [2] is reported as > 400 µg/mL.
Work on `N/C(=N\NC(=S)N1CCCCC1)c1cc(N2CCCC2)ccn1` yielded an MIC [1] of 6.25 µg/mL (≈ 18.8 µM) and an MIC [2] of 6.25 µg/mL (≈ 18.8 µM).
In the case of `N/C(=N\NC(=S)N1CCN(c2ccccc2)CC1)c1cc(N2CCN(c3ccccc3)CC2)ccn1`, the MIC [1] is reported as 25 µg/mL (≈ 49.9 µM) and the MIC [2] is reported as 25 µg/mL (≈ 49.9 µM).
Compound `N/C(=N\NC(=S)N1CCCC1)c1cc(N2CCOCC2)ccn1` has an MIC [1] of 6.25 µg/mL (≈ 18.7 µM) and an MIC [2] of 6.25 µg/mL (≈ 18.7 µM).
With `NNC(=O)c1ccncc1` [ISONIAZID] the MIC [1] was 3.1 µg/mL (≈ 22.6 µM) and the MIC [2] was 12.5 µg/mL (≈ 91.1 µM).
Compound `OC(Cn1cncn1)(Cn1cncn1)c1ccc(F)cc1F` [FLUCONAZOLE] has an MIC (Candida parapsilosis) of 1.95 µg/mL (≈ 6.37 µM).
`N/C(=N\NC(=S)N1CCCC1)c1cc(Sc2ccccc2)ccn1` showed an MIC [1] of 6.25 µg/mL (≈ 17.5 µM) and an MIC [2] of 6.25 µg/mL (≈ 17.5 µM).
`N/C(=N\NC(=S)N1CCOCC1)c1cc(N2CCN(c3ccccc3)CC2)ccn1` showed an MIC [1] of 6.25 µg/mL (≈ 14.7 µM) and an MIC [2] of 6.25 µg/mL (≈ 14.7 µM).
Work on `N/C(=N\NC(=S)N1CCOCC1)c1cc(N2CCOCC2)ccn1` yielded an MIC [1] of 3.1 µg/mL (≈ 8.85 µM), an MIC [2] of 3.1 µg/mL (≈ 8.85 µM) and an MIC (Staphylococcus aureus [3]) of 15.6 µg/mL (≈ 44.5 µM). It also gave an MIC (Staphylococcus aureus [4]) of 15.6 µg/mL (≈ 44.5 µM), an MIC (Staphylococcus aureus [5]) of 15.6 µg/mL (≈ 44.5 µM) and an MIC [6] of 15.6 µg/mL (≈ 44.5 µM). For the same compound, the MIC (Micrococcus luteus) was 7.8 µg/mL (≈ 22.3 µM), the MIC (Bacillus subtilis) was 31.3 µg/mL (≈ 89.3 µM) and the MIC (Bacillus cereus) was 31.3 µg/mL (≈ 89.3 µM). The MIC (Streptococcus pyogenes) was 1000 µg/mL (≈ 2850 µM), the MIC (Streptococcus pneumoniae) was > 1000 µg/mL and the MIC (Streptococcus mutans) was 1000 µg/mL (≈ 2850 µM). The MIC (Escherichia coli) was > 1000 µg/mL, the MIC (Proteus mirabilis) was > 1000 µg/mL and the MIC (Klebsiella pneumoniae) was 31.3 µg/mL (≈ 89.3 µM). For the same compound, the MIC (Pseudomonas aeruginosa) was > 1000 µg/mL, the MIC (Candida albicans [7]) was 31.3 µg/mL (≈ 89.3 µM) and the MIC (Candida albicans [8]) was 31.3 µg/mL (≈ 89.3 µM). The MIC (Candida parapsilosis) was 31.3 µg/mL (≈ 89.3 µM), the IC50 (B16-F10) was 17.8 µg/mL (≈ 50.9 µM) and the IC50 (NHDF) was “Not Active”.
For `O=C(O)c1cn(C2CC2)c2cc(N3CCNCC3)c(F)cc2c1=O` [CIPROFLOXACIN], the MIC (Staphylococcus aureus [3]) was 0.49 µg/mL (≈ 1.48 µM), the MIC (Staphylococcus aureus [4]) was 0.24 µg/mL (≈ 0.724 µM) and the MIC (Staphylococcus aureus [5]) was 0.24 µg/mL (≈ 0.724 µM). It also gave an MIC [6] of 0.49 µg/mL (≈ 1.48 µM), an MIC (Micrococcus luteus) of 0.98 µg/mL (≈ 2.96 µM) and an MIC (Bacillus subtilis) of 0.03 µg/mL (≈ 0.0905 µM). The MIC (Bacillus cereus) was 0.12 µg/mL (≈ 0.362 µM), the MIC (Proteus mirabilis) was 0.03 µg/mL (≈ 0.0905 µM) and the MIC (Klebsiella pneumoniae) was 0.12 µg/mL (≈ 0.362 µM).
In the case of `N/C(=N\NC(=S)N1CCN(c2ccccc2)CC1)c1cc(N2CCCC2)ccn1`, the MIC [1] is reported as 6.25 µg/mL (≈ 15.3 µM) and the MIC [2] is reported as 6.25 µg/mL (≈ 15.3 µM).
